ChEMBL document CHEMBL4406880, “Design, synthesis, and bioactivity of dihydropyrimidine derivatives as kinesin spindle protein inhibitors” (Bioorg Med Chem, 2019)

Tests used:
Format in all cases: functional
CCRF-CEM = assay: Growth inhibition of human CCRF-CEM cells assessed as growth percentage at 10 uM incubated for 48 hrs by sulforhodamine B assay relative to control; settings: read-out: Activity
In short: (§1)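 NCI-60 one-dose screen: cells in RPMI 1640 with 5% FBS and 2 mM L-glutamine, plated at 5,000–40,000 cells/well and preincubated 24 h at 37 °C, 5% CO2. Compound is added from a DMSO stock to a final 10 µM and incubated 48 h. Cells are TCA-fixed and stained with sulforhodamine B, read at 515 nm. Output is % growth versus untreated control, with a time-zero plate.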

MOLT-4 = assay: Growth inhibition of human MOLT4 cells assessed as growth percentage at 10 uM incubated for 48 hrs by sulforhodamine B assay relative to control; settings: MOLT-4, 48 h, read-out: Activity
In short: (§2)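 NCI-60 one-dose screen. Cells in RPMI 1640 with 5% FBS and 2 mM L-glutamine, seeded at 5,000–40,000 cells/well according to doubling time, and preincubated overnight at 37 °C, 5% CO2. A time-zero plate was TCA-fixed at drug addition. Compound from DMSO stock, final 10 µM, 48 h; DMSO vehicle controls. Fixation with TCA, 10% final (16% for suspension cells). SRB stain, Tris solubilization, A515. Result given as % growth versus untreated cells.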

HOP-92 = assay: Growth inhibition of human HOP92 cells assessed as growth percentage at 10 uM incubated for 48 hrs by sulforhodamine B assay relative to control; settings: HOP-92, 48 h, read-out: Activity; in short: as §2
NCI-H23 = assay: Growth inhibition of human NCI-H23 cells assessed as growth percentage at 10 uM incubated for 48 hrs by sulforhodamine B assay relative to control; settings: NCI-H23, 48 h, read-out: Activity; in short: as §2
COLO 205 = assay: Growth inhibition of human COLO205 cells assessed as growth percentage at 10 uM incubated for 48 hrs by sulforhodamine B assay relative to control; settings: COLO 205, 48 h, read-out: Activity; in short: as §1
HCC 2998 = assay: Growth inhibition of human HCC2998 cells assessed as growth percentage at 10 uM incubated for 48 hrs by sulforhodamine B assay relative to control; settings: HCC 2998, 48 h, read-out: Activity; in short: as §1
HT-29 = assay: Growth inhibition of human HT-29 cells assessed as growth percentage at 10 uM incubated for 48 hrs by sulforhodamine B assay relative to control; settings: HT-29, 48 h, read-out: Activity; in short: as §2
SF-539 = assay: Growth inhibition of human SF539 cells assessed as growth percentage at 10 uM incubated for 48 hrs by sulforhodamine B assay relative to control; settings: SF-539, 48 h, read-out: Activity
In short: (§3)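 NCI-60 single-dose screen. Cells were grown in RPMI 1640 with 5% FBS and 2 mM L-glutamine and plated at 5,000–40,000 cells/well. After an overnight preincubation at 37 °C in 5% CO2, compound was added at a final 10 µM from a DMSO stock, with DMSO/PBS controls. After 48 h, cells were TCA-fixed and stained with 0.4% SRB, and absorbance was read at 515 nm. Growth is given as a percentage of untreated control.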

SNB-19 = assay: Growth inhibition of human SNB19 cells assessed as growth percentage at 10 uM incubated for 48 hrs by sulforhodamine B assay relative to control; settings: SNB-19, 48 h, read-out: Activity; in short: as §3
MDA-MB-435 = assay: Growth inhibition of human MDA-MB-435 cells assessed as growth percentage at 10 uM incubated for 48 hrs by sulforhodamine B assay relative to control; settings: MDA-MB-435, 48 h, read-out: Activity; in short: as §2
SK-MEL-28 = assay: Growth inhibition of human SK-MEL-28 cells assessed as growth percentage at 10 uM incubated for 48 hrs by sulforhodamine B assay relative to control; settings: SK-MEL-28, 48 h, read-out: Activity; in short: as §3
IGROV-1 = assay: Growth inhibition of human IGROV1 cells assessed as growth percentage at 10 uM incubated for 48 hrs by sulforhodamine B assay relative to control; settings: IGROV-1, 48 h, read-out: Activity; in short: as §2
OVCAR-3 = assay: Growth inhibition of human OVCAR3 cells assessed as growth percentage at 10 uM incubated for 48 hrs by sulforhodamine B assay relative to control; settings: OVCAR-3, 48 h, read-out: Activity; in short: as §2
OVCAR-8 = assay: Growth inhibition of human OVCAR8 cells assessed as growth percentage at 10 uM incubated for 48 hrs by sulforhodamine B assay relative to control; settings: OVCAR-8, 48 h, read-out: Activity; in short: as §3
NCI/ADR-RES = assay: Growth inhibition of human NCI/ADR-RES cells assessed as growth percentage at 10 uM incubated for 48 hrs by sulforhodamine B assay relative to control; settings: read-out: Activity; in short: as §2
786-0 = assay: Growth inhibition of human 786-0 cells assessed as growth percentage at 10 uM incubated for 48 hrs by sulforhodamine B assay relative to control; settings: 786-0, 48 h, read-out: Activity; in short: as §1
CAKI-1 = assay: Growth inhibition of human Caki1 cells assessed as growth percentage at 10 uM incubated for 48 hrs by sulforhodamine B assay relative to control; settings: CAKI-1, 48 h, read-out: Activity; in short: as §1
RXF 393 = assay: Growth inhibition of human RXF393 cells assessed as growth percentage at 10 uM incubated for 48 hrs by sulforhodamine B assay relative to control; settings: RXF 393, 48 h, read-out: Activity; in short: as §3
TK-10 = assay: Growth inhibition of human TK10 cells assessed as growth percentage at 10 uM incubated for 48 hrs by sulforhodamine B assay relative to control; settings: TK-10, 48 h, read-out: Activity; in short: as §3
UO-31 = assay: Growth inhibition of human UO31 cells assessed as growth percentage at 10 uM incubated for 48 hrs by sulforhodamine B assay relative to control; settings: UO-31, 48 h, read-out: Activity; in short: as §3
DU-145 = assay: Growth inhibition of human DU145 cells assessed as growth percentage at 10 uM incubated for 48 hrs by sulforhodamine B assay relative to control; settings: DU-145, 48 h, read-out: Activity; in short: as §1
MCF7 = assay: Growth inhibition of human MCF7 cells assessed as growth percentage at 10 uM incubated for 48 hrs by sulforhodamine B assay relative to control; settings: MCF7, 48 h, read-out: Activity; in short: as §2
Hs-578T = assay: Growth inhibition of human Hs 578T cells assessed as growth percentage at 10 uM incubated for 48 hrs by sulforhodamine B assay relative to control; settings: read-out: Activity; in short: as §2
BT-549 = assay: Growth inhibition of human BT549 cells assessed as growth percentage at 10 uM incubated for 48 hrs by sulforhodamine B assay relative to control; settings: BT-549, 48 h, read-out: Activity; in short: as §1
T47D = assay: Growth inhibition of human T47D cells assessed as growth percentage at 10 uM incubated for 48 hrs by sulforhodamine B assay relative to control; settings: read-out: Activity; in short: as §3
MDA-MB-468 = assay: Growth inhibition of human MDA-MB-468 cells assessed as growth percentage at 10 uM incubated for 48 hrs by sulforhodamine B assay relative to control; settings: MDA-MB-468, 48 h, read-out: Activity; in short: as §2

Row | Compound | growth at 10 µM (CCRF-CEM) | growth at 10 µM (MOLT-4) | growth at 10 µM (HOP-92) | growth at 10 µM (NCI-H23) | growth at 10 µM (COLO 205) | growth at 10 µM (HCC 2998) | growth at 10 µM (HT-29) | growth at 10 µM (SF-539) | growth at 10 µM (SNB-19) | growth at 10 µM (MDA-MB-435) | growth at 10 µM (SK-MEL-28) | growth at 10 µM (IGROV-1) | growth at 10 µM (OVCAR-3) | growth at 10 µM (OVCAR-8) | growth at 10 µM (NCI/ADR-RES) | growth at 10 µM (786-0) | growth at 10 µM (CAKI-1) | growth at 10 µM (RXF 393) | growth at 10 µM (TK-10) | growth at 10 µM (UO-31) | other results
1 | CC(=O)N1C(=S)NC(C)=C(C(=O)OC(C)C)C1c1ccc2c(c1)OCO2 (racemic) | 81.5% | 95.2% | 78.1% | 100% | 99.5% | 110% | 105% | 98.2% | 98.1% | 102% | 111% | 106% | 109% | 96.4% | 103% | 102% | 97.2% | 111% | 103% | 91.3% | growth at 10 µM (DU-145): 104%; growth at 10 µM (MCF7): 97.2%; growth at 10 µM (Hs-578T): 98%; growth at 10 µM (BT-549): 99.3%; growth at 10 µM (T47D): 70.4%; growth at 10 µM (MDA-MB-468): 104%
2 | CC1=C(C(=O)OCC(C)C)C(c2ccc3c(c2)OCO3)NC(=S)N1 (racemic) | 101% | 89.1% | 103% | 99.5% | 123% | 112% | 106% | 109% | 103% | 103% | 119% | 97.9% | 109% | 102% | 96.7% | 104% | 86.6% | 100% | 101% | 89.4% | growth at 10 µM (DU-145): 109%; growth at 10 µM (MCF7): 98.6%; growth at 10 µM (Hs-578T): 101%; growth at 10 µM (BT-549): 95%; growth at 10 µM (T47D): 81.9%; growth at 10 µM (MDA-MB-468): 94.6%
